ChEMBL document CHEMBL2203144, “Synthesis and evaluation of antimicrobial activity of 4H-pyrimido[2,1-b]benzothiazole, pyrazole and benzylidene derivatives of curcumin” (Eur J Med Chem, 2012)
Active and inactive are the calls of the source. No cut-off for these calls is given here.

Assays:
Salmonella typhi = assay: Antibacterial activity against Salmonella typhi ATCC 15499 after 24 hrs by broth microdilution method; assay type: functional, Salmonella enterica subsp. enterica serovar Typhi
Outline: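 Broth microdilution in brain heart infusion broth in microwells. Inoculum was prepared from 16 h cultures adjusted to the 0.5 McFarland standard (1.5 × 10⁸ CFU/mL). Compounds were serially diluted from 20 down to 0.625 µM/mL and added to the broth, followed by the bacterial culture. Plates were incubated 24 h at 37 °C, with optical density read. MIC95 was the lowest concentration giving no turbidity. Inoculum and broth controls were included.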

Aspergillus fumigatus [1] = assay: Antifungal activity against Aspergillus fumigatus after 72 hrs by agar disk diffusion method; assay type: functional
Outline: (§1)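 Sterile filter-paper discs dipped in the acetone dilutions of compound (20–0.315 µM/mL), then dried to remove acetone. Sabouraud dextrose agar plates spread with 1 mL fungal culture. Discs placed aseptically; one drug-free disc served as growth control; fluconazole reference. Plates incubated upright 72 h at 28 °C. Zone of inhibition measured in mm with a scale.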

Staphylococcus aureus = assay: Antibacterial activity against Staphylococcus aureus ATCC 11632 after 24 hrs by broth microdilution method; assay type: functional
Outline: (§2)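 Microwell broth dilution in brain heart infusion broth (nutrient broth adjusted to pH 7.0). Inoculum from 16 h cultures, adjusted to 0.5 McFarland (1.5 × 10⁸ CFU/mL). 10 µL compound (serial dilutions 20 down to 0.625 or 0.312 µM/mL) plus 10 µL culture added to 150 µL broth. Incubated 24 h at 37 °C. MIC95 is the lowest concentration with no turbidity. Ciprofloxacin reference; inoculum and broth controls.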

Aspergillus flavus [2] = assay: Antifungal activity against Aspergillus flavus after 72 hrs by broth dilution method; assay type: functional
Outline: (§3)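 Compounds and fluconazole reference were dissolved in acetone at 120 µM/mL and serially diluted to 20–0.315 µM/mL. 10 µL compound plus 10 µL fungal culture broth added to 150 µL Sabouraud dextrose medium per well. Optical density recorded, then incubated 72 h at 28 °C. MIC95 taken from absence of turbidity. Acetone-at-same-dilution solvent control.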

Providencia rettgeri = assay: Antibacterial activity against Providencia rettgeri DRDE after 24 hrs by broth microdilution method; assay type: functional; outline: as §2
Escherichia coli = assay: Antibacterial activity against Escherichia coli ATCC 35218 after 24 hrs by broth microdilution method; assay type: functional; outline: as §2
[3] = Cytotoxicity against human L123 cells after 48 hrs by MTT assay; assay type: cell-based
Outline: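 MTT assay. 2×10³ cells per well in MEM + 10% FBS, attached 24 h, then treated at 5, 10, 20, 50 and 100 µM/mL for 48 h; controls received medium with 0.2% DMSO. Duplicate treatments. Cells PBS-washed, given MTT (stock 1 mg/mL) for 4 h at 37 °C. Formazan dissolved in DMSO, read at 590 nm. IC50 is the concentration reducing viability by 50%.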

Bacillus cereus = assay: Antibacterial activity against Bacillus cereus MTCC 7350 after 24 hrs by broth microdilution method; assay type: functional; outline: as §2
Aspergillus niger [4] = assay: Antifungal activity against Aspergillus niger after 72 hrs by broth dilution method; assay type: functional; outline: as §3
Aspergillus flavus [5] = assay: Antifungal activity against Aspergillus flavus after 72 hrs by agar disk diffusion method; assay type: functional; outline: as §1
Aspergillus niger [6] = assay: Antifungal activity against Aspergillus niger after 72 hrs by agar disk diffusion method; assay type: functional; outline: as §1
Aspergillus fumigatus [7] = assay: Antifungal activity against Aspergillus fumigatus after 72 hrs by broth dilution method; assay type: functional; outline: as §3
Pseudomonas aeruginosa = assay: Antibacterial activity against Pseudomonas aeruginosa ATCC 23564 after 24 hrs by broth microdilution method; assay type: functional; outline: as §2
[8] = Salmonella enterica subsp. enterica serovar Typhi

SMILES | MIC95 (Salmonella typhi) [uM/ml] | inhibition zone (IZ) (Aspergillus fumigatus [1]) | MIC95 (Staphylococcus aureus) | MIC95 (Aspergillus flavus [2]) | MIC95 (Providencia rettgeri) | MIC95 (Escherichia coli) [uM/ml] | IC50 [3] [uM/ml] | MIC95 (Bacillus cereus) | MIC95 (Aspergillus niger [4]) | inhibition zone (IZ) (Aspergillus flavus [5]) | inhibition zone (IZ) (Aspergillus niger [6]) | MIC95 (Aspergillus fumigatus [7]) | MIC95 (Pseudomonas aeruginosa) | MIC95 (Salmonella typhi; [8])
COc1cc(/C=C/C(=O)C2=C(/C=C/c3ccc(O)c(OC)c3)N=C3Sc4ccccc4N3C2c2ccc([N+](=O)[O-])cc2)ccc1O (centres undefined) | 20 | 15 mm | inactive | inactive | 10 uM/ml | 5 | > 100 | 2.5 uM/ml | 10 uM/ml | inactive | 10 mm | 20 uM/ml | 10 uM/ml | 
COc1cc(/C=C/C(=O)C2=C(/C=C/c3ccc(O)c(OC)c3)N=C3Sc4ccccc4N3C2c2ccc(C)cc2)ccc1O (centres undefined) |  | inactive | 20 uM/ml | inactive | 20 uM/ml | 10 |  | 5 uM/ml | inactive | inactive | inactive | inactive | inactive | inactive
COc1cc(/C=C/c2cc(/C=C/c3ccc(O)c(OC)c3)n(C(N)=O)n2)ccc1O |  | 20 mm | inactive | inactive | 2.5 uM/ml | 2.5 |  | inactive | 5 uM/ml | inactive | 15 mm | 1.25 uM/ml | 5 uM/ml | inactive
OC(Cn1cncn1)(Cn1cncn1)c1ccc(F)cc1F [FLUCONAZOLE] |  | 22 mm |  | 1.25 uM/ml |  |  |  |  | 2.5 uM/ml | 25 mm | 18 mm | 1.25 uM/ml |  | 
COc1cc(/C=C/C(=O)C(=Cc2ccccc2O)C(=O)/C=C/c2ccc(O)c(OC)c2)ccc1O | 5 | 20 mm | 1.25 uM/ml | inactive | 1.25 uM/ml | 2.5 | 50 | 1.25 uM/ml | 2.5 uM/ml | inactive | 17 mm | 2.5 uM/ml | 1.25 uM/ml | 
COc1cc(/C=C/C(=O)C2=C(/C=C/c3ccc(O)c(OC)c3)N=C3Sc4ccccc4N3C2c2ccc(Cl)cc2)ccc1O (centres undefined) |  | inactive | inactive | inactive | inactive | 10 | > 100 | 5 uM/ml | inactive | inactive | inactive | inactive | 20 uM/ml | inactive
COc1cc(/C=C/c2cc(/C=C/c3ccc(O)c(OC)c3)n(C(=O)c3ccncc3)n2)ccc1O | 5 | inactive | 1.25 uM/ml | 2.5 uM/ml | inactive | 2.5 | > 100 | inactive | 2.5 uM/ml | 22 mm | 18 mm | inactive | 1.25 uM/ml | 
COc1cc(/C=C/C(=O)C2=C(/C=C/c3ccc(O)c(OC)c3)N=C3Sc4ccccc4N3C2c2ccc(O)c(OC)c2)ccc1O (centres undefined) | 10 | inactive | inactive | 12 uM/ml | 10 uM/ml | 10 |  | 2.5 uM/ml | inactive | 11 mm | inactive | inactive | 5 uM/ml | 
